# Results taken from paper PMC2949545 (Environment international, 2010).
# Where “and” joins values, the source holds several entries; their conditions need not be identical. Equal entries are not always repeated.
# Tests used:
# [1] = system: LacI gene; assay: LacI gene sequencing, type of mutations; assay type: in vivo, F344 BigBlue rats; details: female liver
# [2] = system: F344 BigBlue rats; assay: Organ weights normalized to body weight; assay type: in vivo; details: versus corn oil controls
# Outline: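 Rats of both genders, 4/group, were given 4 weekly i.p. doses in corn oil and killed on PND75 by CO2 then cervical dislocation. Liver and other organs were excised and weighed, and weights were expressed as g per 100 g body weight. ANOVA used treatment, gender and their interaction.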
# [3] = Body weight gain during the study period; assay type: in vivo, F344 BigBlue rats
# [4] = system: liver mRNA; assay: Gene expression analysis of female liver RNA; assay type: in vivo, F344 BigBlue rats
# [5] = system: F344 BigBlue rats; assay: Histological analysis of spleen, lung and liver; assay type: in vivo; details: animal 1 – 4
# Outline: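 In both genders, frozen tissue sampled at PND75 sacrifice (4 weekly i.p. doses, 4 rats/group) was cut into four-micron sections. Sections were stained with hematoxylin/eosin and examined by light microscopy for histological anomalies in each animal.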
# [6] = system: LacI gene; assay: BigBlue lacI mutant and mutation frequency analysis, female liver; assay type: in vivo, F344 BigBlue rats
# Outline: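 Female F344 BigBlue rats (lacI transgene), 4/group, got i.p. test compound, positive control or corn oil (5 ml/kg) weekly on PND 37, 44, 51, 58 and were killed on PND75. Genomic DNA from 50 mg central liver was lambda-packaged, infected into E. coli and plated in X-gal top agar overnight. Blue plaques were counted, with >100,000 pfu/animal. Mutant frequency = blue plaques/pfu, per 10^6 ± SE.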
# [7] = system: Sprague Dawley rat; details: female Sprague Dawley rats; ref http://ntp.niehs.nih.gov/; cited from earlier work
structure (smiles),measurement,setting,value
"Clc1ccc(-c2ccccc2)cc1 [PCB3, 4-chlorobiphenyl]","Deletions, % of total",[1],7%
same,"Insertions, % of total",[1],20%
same,Total Mutations,[1],15
same,"Transitions, % of total",[1],53%
same,"Transversions, % of total",[1],20%
same,"Deletions, distinct mutations",[1]; number,1
same,"Insertions, distinct mutations",[1]; number,3
same,"Transitions, distinct mutations",[1]; number,8
same,"Transversions, distinct mutations",[1]; number,3
same,"impact on liver, lung and spleen weights",[2],no statistically significant impact
same,Weight Gain (average ± StDev),"[3]; Female, control 80.7 ± 7.42",79.6 ± 4.51 gram
same,Weight Gain (average ± StDev),"[3]; Male, control 159.7 ± 7.63",146.1 ± 7.99 gram
same,effect on weight gain compared to control,[3]; either gender,Neither PCB3 nor 4′-OH-PCB3 had a significant effect on weight gain in either gender
same,number of unique genes significantly changed,"[4]; p < 0.0001 and fold change > 5 versus corn oil control, pooled RNA",86
same,CYP mRNA in the liver,[4]; versus corn oil control,No CYP mRNA increase
same,Jun expression change,"[4]; versus corn oil control, up",55.9 fold
same,avpr1a (arginine vasopressin receptor 1A) expression change,"[4]; versus corn oil control, up",7.3 fold
same,cfdp1 (craniofacial development protein 1) expression change,"[4]; versus corn oil control, up",6.2 fold
same,cps1 (carbamoyl-phosphate synthetase 1) expression change,"[4]; versus corn oil control, up",6.7 fold
same,hmox1 (heme oxygenase 1) expression change,"[4]; versus corn oil control, up",5.8 fold
same,kdr (kinase insert domain protein receptor) expression change,"[4]; versus corn oil control, up",5.5 fold
same,lrrc59 (leucine rich repeat containing 59) expression change,"[4]; versus corn oil control, up",33.1 fold
same,mbd2 (Methyl-CpG-binding protein) expression change,"[4]; versus corn oil control, up",6.9 fold
same,mrpl23 (mitochondrial ribosomal protein L23) expression change,"[4]; versus corn oil control, up",223.3 fold
same,sult1b1 (sulfotransforase 1b1) expression change,"[4]; versus corn oil control, up-regulated",~7 fold
same,"Organ Pathology, LIVER",[5]; Female,all female PCB3 livers had acidophilic bodies and two animals also showed patchy hepatocellular necrosis and 1 + 2: Scattered acidophilic bodies 3: Centrilobular acidophilic bodies and patchy hepatocellular necrosis. 4: Centrilobular acidophilic bodies and patchy hepatocellular necrosis.
same,"Organ Pathology, LUNG",[5]; Female,1: Focal acute inflammation 2: Minimal acute inflammation with areas of atelectasis 3: Minimal acute inflammation 4: Patchy bronchopneumonia with early ARDS. Perivascular lymphocytes increased.
same,"Organ Pathology, SPLEEN",[5]; Female,No abnormality
same,"Organ Pathology, SPLEEN",[5]; Male,No abnormality
same,significance of the increase in mutation frequency compared to control,[6],neither PCB3 (p=0.429) nor 4′-OH-PCB3 (p=0.581) increased the mutation frequency significantly
same,Mutants per 10^6 plaques (mutant frequency),"[6]; 4 weekly i.p. injections, sacrifice PND75",30.3 per 10^6 plaques
same,Mutation Frequency (MF) ± SE (corrected),[6]; after sequencing,30.3 ± 17.9 per 10^6 pfu
same,Number of Mutations (corrected),"[6]; after sequencing, duplicates and non-mutants excluded",15
"Clc1ccc(-c2cc(Cl)c(Cl)cc2Cl)cc1Cl [PCB 118, 2,3′,4,4′,5-pentachloro-biphenyl]",carcinogenicity in chronic carcinogenicity studies,[7],clear evidence
"Clc1ccc(-c2cc(Cl)c(Cl)c(Cl)c2)cc1Cl [PCB 126, 3,3′,4,4′,5-pentachlorobiphenyl]",carcinogenicity in chronic carcinogenicity studies,[7],clear evidence
